We go through three compounds from ChEMBL document CHEMBL2203058, “Isolation of steroidal glycosides from the Caribbean sponge Pandaros acanthifolium” (J Nat Prod, 2012).

Active and inactive are the calls of the source. The rule behind the calls is not given here. A value given as a limit tells only on which side of the number the result lay.

The subject of data set [1] is U-373MG ATCC. Kind of data set: (§1) Antioxidant activity in human U373 cells assessed as increase of antioxidant response element-mediated phase 2 protein expression at 25 ug/ml after 24 hrs by luciferase reporter gene assay relative to control. In kind it is functional. Put shortly:
(§2)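 U373 astrocytoma cells stably carrying firefly luciferase under ARE control, grown in DMEM with 10% FCS and antibiotics. 5 × 10^4 cells/well seeded in quadruplicate, exposed 24 h to 25, 10, 5 or 2.5 μg/mL glycoside, then luciferase read. Controls: mock-treated and DMSO 0.25% v/v. Activity expressed as fold change versus 25 μM tert-butylhydroquinone; >2-fold over TBHQ scored a hit.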
For orientation: A reporter such as luciferase makes a cellular process visible.

Data set [2] in a line: as §1. The class given is functional, U-373MG ATCC. Put shortly: as §2
A short description of data set [3]: Antioxidant activity in human U373 cells assessed as increase of antioxidant response element-mediated phase 2 protein expression after 24 hrs by luciferase reporter gene assay relative to TBHQ. The class given is functional, U-373MG ATCC. Put shortly:
as §2

For data set [4], the system named is U-373MG ATCC. Briefly: Cytoprotective activity in H2O2-stimulated human U373 cells assessed as increase of SOD activity treated 24 hrs before H2O2 stimulation measured after 24 hrs. The class given is functional, cell-based. Put shortly: (§3)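 U373 cells at 2 × 10^4/well in quadruplicate, pretreated 24 h with 25, 10, 5 or 2.5 μg/mL glycoside. Media replaced with fresh media containing glycoside plus 300 μM H2O2 for 24 h more. Cells PBS-washed, lysed by three freeze–thaw cycles, centrifuged; SOD (WST-1/xanthine oxidase inhibition, […], against SOD standard curve) or GPx measured by colorimetric kits.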

In data set [5] the test system is U-373MG ATCC. Briefly: Cytoprotective activity in human U373 cells assessed as effect of H2O2-stimulated lipid peroxidation assay at 2.5 to 25 ug/ml treated 24 hrs before H2O2 stimulation measured after 24 hrs by TBARS assay. In kind it is functional, cell-based. The gist of the method:
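U373 cells at 2 × 10^4/well in quadruplicate, 24 h pretreatment with 25, 10, 5 or 2.5 μg/mL glycoside, then 24 h in fresh media with glycoside and 300 μM H2O2. PBS-washed cells lysed by freeze–thaw; uncentrifuged lysate assayed for TBARS (MDA–TBA adduct, A532), calibrated with MDA 0–100 nmol/mL, reported as MDA equivalents. Mock and 0.25% DMSO controls.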

For data set [6], the system named is U-373MG ATCC. Briefly: Antioxidant activity in human U373 cells assessed as increase of antioxidant response element-mediated phase 2 protein expression after 24 hrs by luciferase reporter gene assay. The class given is functional, cell-based. The gist of the method:
as §2

Data set [7] concerns U-373MG ATCC. Kind of data set: Cytoprotective activity in H2O2-stimulated human U373 cells assessed as increase of glutathione peroxidase activity treated 24 hrs before H2O2 stimulation measured after 24 hrs. In kind it is functional, cell-based. Put shortly: as §3
Data set [8] can be described thus: Cytotoxicity against human U373 cells. The class given is cell-based. The conditions noted are these: u-373mg atcc. Put shortly: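 Viability measured by MTT tetrazolium reduction in parallel reporter U373 cultures under the reporter assay conditions: 24 h with 25, 10, 5 or 2.5 μg/mL glycoside, quadruplicate wells.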
For data set [9], the system named is xenobiotic response element (XRE)-mediated transcriptional activity. Briefly: Toxicity in human U373 cells assessed as effect on xenobiotic response element-mediated activity at 2.5 to 25 ug/ml after 24 hrs by luciferase reporter gene assay. In kind it is cell-based, U-373MG ATCC. The settings on record: read-out: FC. The gist of the method: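 XRE counterscreen: U373 astrocytoma cells stably carrying a luciferase cassette driven by the xenobiotic response element, grown in DMEM with 10% FCS and antibiotics. 5 × 10^4 cells/well in quadruplicate, 24 h with 25, 10, 5 or 2.5 μg/mL glycoside, then luciferase activity measured. Mock and DMSO (0.25% v/v) controls.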

For data set [10], the system named is U-373MG ATCC. Kind of data set: Cytoprotective activity in H2O2-stimulated human U373 cells assessed as increase of glutathione peroxidase activity at 2.5 to 25 ug/ml treated 24 hrs before H2O2 stimulation measured after 24 hrs. The class given is functional, cell-based. The gist of the method: as §3
Data set [11] relates to U-373MG ATCC. Briefly: Cytoprotective activity in H2O2-stimulated human U373 cells assessed as increase of SOD activity at 2.5 to 25 ug/ml treated 24 hrs before H2O2 stimulation measured after 24 hrs. The class given is functional, cell-based. The gist of the method:
as §3

As to `CC(C)(C)c1cc(O)ccc1O`, in the data set on U-373MG ATCC [1], the result was Active.
On to `CC(=O)O[C@H]1[C@@H](O[C@@H]2O[C@@H](C)[C@H](O)[C@@H](O)[C@H]2O)[C@H]2[C@@H]3CC[C@H]4C[C@@H](O[C@H]5O[C@@H](CO)[C@H](O)[C@@H](O)[C@@H]5O[C@@H]5O[C@@H](C)[C@H](O)[C@@H](O)[C@H]5O)CC[C@]4(C)[C@H]3CC[C@]2(C)[C@H]1[C@H](C)CCCC(C)C` [ACANTHIFOLIOSIDE G], for which the “fold change (FC)” value in data set [2] turned out to be 2.27; in [3], 2. Also, the Activity entry with U-373MG ATCC [4] was “Dose-dependent effect”; with U-373MG ATCC [6], “Dose-dependent effect”; in the data set with U-373MG ATCC [7] it was “Dose-dependent effect”; in data set [8], “Non-toxic”. Moreover, the outcome with U-373MG ATCC [5] was inactive. Also, in data set [9], the fold induction at 24 h was greater than 2.
In the case of `CC[C@H](C(C)C)[C@@H](O)C[C@@H](C)[C@H]1[C@@H](OC(C)=O)[C@@H](O[C@@H]2O[C@@H](C)[C@H](O)[C@@H](O)[C@H]2O)[C@H]2[C@@H]3CC=C4C[C@@H](O[C@H]5O[C@@H](CO)[C@H](O)[C@@H](O)[C@@H]5O[C@@H]5O[C@@H](C)[C@H](O)[C@@H](O)[C@H]5O)CC[C@]4(C)[C@H]3CC[C@@]21C` [ACANTHIFOLIOSIDE J], the “fold change (FC)” value in data set [2] is reported as 1.52. In addition, the result in the data set with U-373MG ATCC [10] and in the data set on U-373MG ATCC [11] was Active.
